# Screening results as filed in PubChem BioAssay.
# TRPC6 inhibitor = mouse TRPC6 channel inhibition. hit rate 1.1% among 310,000. HEK293-TRPC6, membrane potential dye, ACh-evoked depolarization; active compounds read low. AID 2553. Q61143. B-score at 10 µM;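 active = B-score under library mean minus 3 SD, initial fluorescence not abnormally high, positive integrated signal ratio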;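 also: B-score derived from integrated fluorescence ratio over the kinetic read; more negative B-score means stronger inhibition of depolarization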
# Target sequence (Q61143 whole entry, looked up): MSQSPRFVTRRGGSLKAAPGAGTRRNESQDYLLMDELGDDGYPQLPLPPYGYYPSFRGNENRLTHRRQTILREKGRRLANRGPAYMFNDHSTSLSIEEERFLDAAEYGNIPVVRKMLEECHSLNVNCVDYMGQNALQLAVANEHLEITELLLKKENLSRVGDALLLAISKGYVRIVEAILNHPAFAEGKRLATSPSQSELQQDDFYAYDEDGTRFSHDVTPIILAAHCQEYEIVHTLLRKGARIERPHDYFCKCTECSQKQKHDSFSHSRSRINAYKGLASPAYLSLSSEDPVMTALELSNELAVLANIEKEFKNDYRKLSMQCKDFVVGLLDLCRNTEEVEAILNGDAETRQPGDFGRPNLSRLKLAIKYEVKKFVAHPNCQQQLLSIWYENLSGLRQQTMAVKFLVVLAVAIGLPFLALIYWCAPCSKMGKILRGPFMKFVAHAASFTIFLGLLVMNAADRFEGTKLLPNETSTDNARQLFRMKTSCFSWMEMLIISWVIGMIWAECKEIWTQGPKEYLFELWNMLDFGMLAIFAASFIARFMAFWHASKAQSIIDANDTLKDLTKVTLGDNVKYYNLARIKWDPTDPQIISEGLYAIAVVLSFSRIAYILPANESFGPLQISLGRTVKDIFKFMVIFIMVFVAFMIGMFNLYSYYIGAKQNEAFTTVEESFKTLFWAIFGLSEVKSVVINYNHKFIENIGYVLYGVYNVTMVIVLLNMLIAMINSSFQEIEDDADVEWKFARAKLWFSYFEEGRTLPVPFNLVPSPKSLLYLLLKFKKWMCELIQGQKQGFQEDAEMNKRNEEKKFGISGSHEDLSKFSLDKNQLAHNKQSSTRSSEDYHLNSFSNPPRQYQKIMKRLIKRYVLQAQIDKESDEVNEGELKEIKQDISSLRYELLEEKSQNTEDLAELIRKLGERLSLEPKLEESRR
# TRPC4 act = opens the mouse TRPC4 cation channel. HEK293 TRPC4beta/mu-opioid, Fluo4 calcium fluorescence; active compounds read high. AID 2237. Q9QUQ5. hit rate 0.49% among 310,000. B-score at 10 µM;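 active = B-score above 5 SD of library B-scores, and initial fluorescence ratio not above library mean plus 5 SD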;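 also: positive B-score marks a calcium rise read as TRPC4 activation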
#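 Assay system – TRPC4beta and mu-opioid receptor HEK293 stable cells · Measured by – Fluo4 fluorescence, kinetic · Schedule – dye loading 45 min room temperature, 110 s kinetic read · Read-out – B-scored integrated calcium fluorescence ratio · Controls – buffer and maximal DAMGO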
# TRPC4 inh = blocks the mouse TRPC4 cation channel. Q9QUQ5. HEK293 TRPC4beta/mu-opioid, DAMGO-evoked Fluo4 calcium flux; active compounds read low. B-score at 10 µM. hit rate 0.39% among 300,000;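 active = B-score over 3 SD under the library average, no early fluorescence shift, positive overall ratio signal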
#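 material = TRPC4beta/mu-opioid receptor HEK293 cell line | probe or stimulus = sequential submaximal and maximal DAMGO stimulation | compound dosing = one concentration per compound | measured by = Fluo4 Ca2+ flux fluorescence | evaluation = integrated fluorescence ratio relative to baseline, converted to per-well B score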
# TRPC6 activator = activates the mouse TRPC6 cation channel; HEK293-TRPC6 membrane potential dye fluorescence; active compounds read high; B-score at 10 µM; hit rate 0.13% among 310,000; Q61143;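 active = B-score of the integrated fluorescence ratio above library mean plus 3 SD, and starting fluorescence ratio within library mean plus 5 SD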;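 also: higher score means more depolarization so channel activation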
# TRPC4 potent = allosterically enhances the mouse TRPC4 cation channel. Q9QUQ5. HEK293 TRPC4beta/mu-opioid, DAMGO EC20, Fluo-4 Ca2+ flux; active compounds read high. B-score at 10 µM. hit rate 0.42% among 310,000. AID 2227;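 active = B-score of calcium response area above 5 SD of library B-scores, with initial fluorescence ratio within 5 SD of library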;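 also: B-score of integrated fluorescence ratio over time as area under calcium response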
# TRPC4 sel inh 2 = second selectivity test of TRPC6 inhibitors: effect on mouse TRPC4; HEK293 TRPC4/MOR, membrane potential dye fluorescence; channel activated by saturating DAMGO dose; AID 2776; inhibition, % at 10 µM; shares compounds with TRPC6 inhibitor; hit rate 42% among 920;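 active = compounds whose fluorescence signal differed from control wells by over 3 SD, either direction, in both duplicate plates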
# TRPC4 spec = mouse TRPC4 off-target activity of TRPC6 inhibitors; shares compounds with TRPC6 inhibitor; HEK293 TRPC4/mu-opioid, membrane potential fluorescence; activity change, negative = inhibition, % at 10 µM; hit rate 61% among 920;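 active = rise or fall in signal beyond 3 SD of buffer-only wells in both replicate plates, either sign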;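 also: integrated kinetic ratio of fluorescence range over baseline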
# HEK293 MPD ctr 2-1 = second check of TRPC6 inhibitor effects in parental HEK293 cells | AID 2779 | shares compounds with TRPC6 inhibitor | signal change vs control, % at 10 µM | parental HEK293 membrane potential dye fluorescence; maximal acetylcholine challenge after compound addition | hit rate 31% among 920;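 active = membrane potential signal moving either way by over 3 SD of the maximum-effect control, in both duplicate plates, meaning non-specific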
# HEK293 MPD ctr-1 = parental HEK293 nonspecific activity of TRPC6 inhibitors | hit rate 60% among 920 | parental HEK293 membrane potential dye fluorescence | membrane potential signal change, % at 10 µM | shares compounds with TRPC6 inhibitor;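 active = membrane potential signal shifting up or down by more than 3 SD of buffer-only wells, on both duplicate plates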
# HEK293 MPD ctr-2 = parental HEK293 nonspecific activity of TRPC6 modulators. shares compounds with TRPC6 inhibitor. AID 488924. hit rate 51% among 2,400. membrane potential signal change, % at 10 µM. membrane potential dye fluorescence;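 active = membrane potential signal moves up or down beyond 5 SD from buffer-only wells, on both duplicate plates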
# HEK293 MPD ctr 2-2 = second check of TRPC6 modulator effects in parental HEK293 cells. shares compounds with TRPC6 inhibitor. membrane potential dye fluorescence; after compound, maximal acetylcholine stimulation. inhibition, % at 10 µM. hit rate 14% among 2,400;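 active = membrane potential signal drops by more than 5 SD from the mean control signal, in both duplicate plates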;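 also: plate controls were acetylcholine ECmax control wells for no effect and buffer only wells for full effect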
# TRPC4 ctr mod = tests whether TRPC6 modulators also affect mouse TRPC4. shares compounds with TRPC6 inhibitor. HEK293 TRPC4/mu-opioid, membrane potential fluorescence. percent change from control (negative = decrease, positive = increase), % at 10 µM. hit rate 69% among 2,400. AID 488927;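 active = membrane potential signal moved up or down beyond 5 SD of buffer control wells, in both duplicate plates, actives on both sides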;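 also: plate controls were assay buffer wells for no effect and DAMGO maximal-effect wells for full effect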
# TRPC4/MOR inh 2 = second selectivity test of TRPC6 modulators against mouse TRPC4; shares compounds with TRPC6 inhibitor; HEK293 TRPC4/mu-opioid, membrane potential dye fluorescence; stimulated with maximal-effect DAMGO; inhibition, % at 10 µM; hit rate 55% among 2,400; AID 488928;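 active = drop in membrane potential signal beyond 5 SD of the control wells in both duplicate plates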;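 also: TRPC4 counter screen for TRPC6 hits run under conditions tuned for TRPC6 not TRPC4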
# TRPC6 block conf = confirmation of mouse TRPC6 inhibitors; HEK293-TRPC6, membrane potential dye, ACh-evoked depolarization; shares compounds with TRPC6 inhibitor; inhibition, % at 10 µM; hit rate 43% among 3,300;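 active = fluorescence ratio falls more than 5 SD below the full-stimulation control mean, in both duplicate runs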;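 also: integrated fluorescence ratio of peak minus minimum over baseline after agonist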
# TRPC6 act conf = mouse TRPC6 activator confirmation; shares compounds with TRPC6 inhibitor; HEK293-TRPC6 membrane potential dye fluorescence, FDSS; activation, % at 10 µM; hit rate 11% among 2,800;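 active = ratio signal rise beyond 5 SD above unstimulated control wells' mean, seen in both duplicate runs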;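 also: plate controls were buffer EC0 wells for no effect and acetylcholine ECmax response for full effect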
# An asterisk follows results filed as active; i = inactive; x = no result given. This is a sample that favours compounds with a hit; in the whole collection about 2.3% have one here.
SMILES,TRPC6 inhibitor,TRPC4 act,TRPC4 inh,TRPC6 activator,TRPC4 potent,HEK293 MPD ctr-2,HEK293 MPD ctr 2-2,TRPC4 ctr mod,TRPC4/MOR inh 2,TRPC6 block conf,TRPC6 act conf,others
COCC(=O)N(C)c1nnc(-c2cnccn2)s1,i,i,i,i,i,x,x,x,x,x,x,
CCOc1ccc(OCc2ccc(C(=O)NCc3ccncc3)o2)cc1,i,i,i,i,i,x,x,x,x,x,x,
COc1ccc(CCn2c(=N)c(C(=O)NCCN3CCOCC3)cc3c(=O)n4ccccc4nc32)cc1OC,-5.59*,i,i,i,i,151.5%*,109.0%*,54.0%*,44.5%*,63.5%*,x,
Nc1ccccc1Nc1cc(-c2ccccc2)nn1-c1cccc(Cl)c1,-5.59*,i,i,i,i,i,i,i,29.5%*,i,i,
COc1cc(C(=O)Nc2cc3c4c(c2)CC(=O)N4CCC3)cc(OC)c1OC,i,i,i,i,i,x,x,x,x,x,x,
C=CCn1c(Oc2cc(C)ccc2C)nc2c1c(=O)n(C)c(=O)n2C,-6.18*,i,i,i,i,139.5%*,i,29.5%*,41.0%*,i,x,
C/C(=C\C(=O)OCCCCCCCCC(=O)O)C[C@@H]1OC[C@H](C[C@@H]2O[C@H]2[C@@H](C)[C@H](C)O)[C@@H](O)[C@H]1O,i,i,i,i,i,x,x,x,x,x,x,
O=C(NCc1nnnn1-c1ccc(Cl)cc1)c1ccc(Br)o1,i,i,i,i,i,x,x,x,x,x,x,
Cc1cc(C)n(C(=O)/C(C#N)=N\Nc2ccccc2[N+](=O)[O-])n1,i,i,i,i,i,x,x,x,x,x,x,
CC(=O)N1CCc2ccc(S(=O)(=O)N3CCN(C)CC3)cc21,-5.09*,i,i,i,i,123.0%*,i,40.0%*,i,i,x,
N#Cc1c(N2CCCC(O)C2)nc(N)c2c(N)nc3c(c12)CC(=O)N3C12CC3CC(CC(C3)C1)C2 (stereo not drawn),-6.11*,i,i,i,i,i,i,i,i,i,i,
Cc1cc2cc(C)c(NCCNC(=O)c3ccccc3F)nc2cc1C,-5.89*,i,i,i,i,i,i,i,46.5%*,i,i,
CC(=O)Nc1nc(C2CC2)cc(-c2ccccc2)c1C#N,i,i,i,i,i,x,x,x,x,x,x,
CC(C)Oc1cccc(C(=O)C2CCCN(Cc3ccc4nonc4c3)C2)c1 (stereo not drawn),i,i,i,i,i,x,x,x,x,x,x,
C=CCN(C(=O)CC(NC(C)=O)c1ccccc1)c1nc(-c2ccc(S(C)(=O)=O)cc2)cs1 (stereo not drawn),-6.48*,i,i,i,i,i,i,i,i,i,i,
CC1CCCC(C)N1C(=O)COc1ccc(F)cc1 (stereo not drawn),i,i,i,i,i,x,x,x,x,x,x,
CN(C)CCC(=O)N1c2ccccc2Sc2ccc(Cl)cc21,-8.47*,i,i,i,i,x,x,x,x,58.5%*,x,TRPC4 sel inh 2=i;TRPC4 spec=4.2%*;HEK293 MPD ctr 2-1=i;HEK293 MPD ctr-1=7.7%*
Cc1cc(C)c2nc(C)cc(Nc3ccc(C(=O)N(C)C)cc3)c2c1,-5.37*,i,i,i,i,-114.5%*,i,-22.5%*,i,i,i,
Nc1cccc2nc3ccccc3cc12,-7.24*,i,i,i,i,x,x,x,x,82.8%*,i,TRPC4 sel inh 2=23.0%*;TRPC4 spec=-35.6%*;HEK293 MPD ctr 2-1=18.0%*;HEK293 MPD ctr-1=-413.0%*
Cc1ccc(OCC(=O)Nc2cccc(S(=O)(=O)N3CCCCCC3)c2)cc1C,i,i,i,i,i,x,x,x,x,x,x,
CCN(CC)S(=O)(=O)N1CCC(C(=O)NCc2ccc(C)cc2)CC1,i,i,i,i,i,x,x,x,x,x,x,
Cc1cc(C)nc(NC(N)=NCCc2c[nH]c3ccccc23)n1,-4.99*,i,i,i,i,-222.5%*,i,-42.5%*,46.0%*,54.5%*,i,
COC(=O)C(CC(C)C)NC(=O)c1cccs1 (stereo not drawn),i,i,i,i,i,x,x,x,x,x,x,
Cc1ccc2c(CN3CCN(S(=O)(=O)c4ccc5c(c4)OCCO5)CC3)cc(=O)oc2c1C,-5.61*,i,i,i,i,i,i,i,i,i,i,
Cc1cc([N+](=O)[O-])c(C)cc1-c1ccc(/C=N/n2cnnc2)o1,-5.8*,i,i,i,i,-107.5%*,i,-23.0%*,34.0%*,i,i,
O=C(NCc1ccccn1)C1CC(c2ccccc2O)=NO1 (stereo not drawn),-5.36*,i,i,i,i,i,i,i,i,i,i,
